Reference: ChEMBL document CHEMBL1142068, “Reduced susceptibility to polyenes associated with a missense mutation in the ERG6 gene in a clinical isolate of Candida glabrata with pseudohyphal growth” (2007)
≈ marks a conversion by molar mass, not a printed value. Calls of active or inactive are those of the source. The rule behind the calls is not given here.

Key:
Nakaseomyces glabratus [1] = assay: Growth inhibition of Candida glabrata 21231 isolate in YEPD agar plates at 4 mg/ml; type: functional, organism-based
Method in brief: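 Dye susceptibility on YEPD agar plates with dye at increasing levels from 0.1 to 4 mg/ml. Inocula ranged from 2 × 10^6 to 2 × 10^2 cells. The read-out is the minimum dye concentration that inhibited growth of the same quantity of cells.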

Nakaseomyces glabratus [2] = assay: Growth inhibition of polyene-resistant Candida glabrata 21229 isolate in YEPD agar plates at 4 mg/ml; type: functional, organism-based
Nakaseomyces glabratus [3] = assay: Susceptibility of Candida glabrata 21231 isolate at 10 ug by disk diffusion method; type: functional; conditions: read-out: IZ
Method in brief: (§1)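 Disk diffusion was run on Casitone agar (pH 7.2) with Neosensitab tablets. Tablets held 10 μg for amphotericin B, econazole, miconazole and clotrimazole, and 8 μg for itraconazole. Read-out is the inhibition-zone diameter in mm, as the mean of triplicates. Isolates were compared by Wilcoxon-Mann-Whitney test, unilateral α = 0.05.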

Nakaseomyces glabratus [4] = assay: Susceptibility of polyene-resistant Candida glabrata 21229 isolate at 10 ug by disk diffusion method; type: functional; conditions: read-out: IZ
Method in brief: (§2)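 Disk diffusion on Casitone agar (pH 7.2, chloramphenicol 0.5 g/liter) with drug tablets. Tablet drug contents: voriconazole 1 μg, itraconazole 8 μg, amphotericin B/miconazole/clotrimazole 10 μg, fluconazole/ketoconazole 15 μg, nystatin 50 μg. Read-out is growth inhibition zone diameter (mm), mean of triplicates. Isolates were compared by Wilcoxon-Mann-Whitney test, unilateral α = 0.05.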

Nakaseomyces glabratus [5] = assay: Antimicrobial activity against Candida glabrata 21231 isolate by E-test; type: functional
Nakaseomyces glabratus [6] = assay: Antimicrobial activity against polyene-resistant Candida glabrata 21229 isolate by E-test; type: functional
Nakaseomyces glabratus [7] = assay: Susceptibility of Candida glabrata 21229F34 isolate with URA3 by disk diffusion method; type: functional
Nakaseomyces glabratus [8] = assay: Susceptibility of Candida glabrata 21229C218 isolate expressing ERG6 gene by disk diffusion method; type: functional
Method in brief: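 Complemented ura3 derivative carrying a plasmid-borne ERG6 copy was selected on selective medium. Amphotericin B susceptibility was tested by disk diffusion on Casitone agar (pH 7.2) with Neosensitab tablets. Read-out is the growth-inhibition zone diameter in mm.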

Nakaseomyces glabratus [9] = assay: Susceptibility of polyene-resistant Candida glabrata 21229 isolate by disk diffusion method; type: functional; method in brief: as §2
Nakaseomyces glabratus [10] = assay: Susceptibility of Candida glabrata 21231 isolate at 15 ug by disk diffusion method; type: functional; conditions: read-out: IZ; method in brief: as §2
Nakaseomyces glabratus [11] = assay: Susceptibility of polyene-resistant Candida glabrata 21229 isolate at 15 ug by disk diffusion method; type: functional; conditions: read-out: IZ; method in brief: as §2
Nakaseomyces glabratus [12] = assay: Susceptibility of Candida glabrata 21231 isolate at 8 ug by disk diffusion method; type: functional; conditions: read-out: IZ; method in brief: as §1
Nakaseomyces glabratus [13] = assay: Susceptibility of polyene-resistant Candida glabrata 21229 isolate at 8 ug by disk diffusion method; type: functional; conditions: read-out: IZ; method in brief: as §2
Nakaseomyces glabratus [14] = assay: Susceptibility of polyene-resistant Candida glabrata 21229 isolate at 1 ug by disk diffusion method; type: functional; method in brief: as §2
Nakaseomyces glabratus [15] = assay: Susceptibility of Candida glabrata 21231 isolate at 50 ug by disk diffusion method; type: functional, organism-based; method in brief: as §2
Nakaseomyces glabratus [16] = assay: Susceptibility of polyene-resistant Candida glabrata 21229 isolate at 50 ug by disk diffusion method; type: functional, organism-based; method in brief: as §2

Molecule | zone of inhibition at 10 µg/disc (Nakaseomyces glabratus [3]) | zone of inhibition at 10 µg/disc (Nakaseomyces glabratus [4]) | MIC (Nakaseomyces glabratus [5]) | MIC (Nakaseomyces glabratus [6]) | also measured
Nc1c(/N=N/c2ccc(-c3ccc(/N=N/c4cc(S(=O)(=O)O)c5ccccc5c4N)cc3)cc2)cc(S(=O)(=O)O)c2ccccc12 | – | – | – | – | Activity (Nakaseomyces glabratus [1]): inactive; Activity (Nakaseomyces glabratus [2]): inactive
C[C@@H]1[C@H](O)[C@@H](C)/C=C/C=C/C=C/C=C/C=C/C=C/C=C/[C@H](O[C@@H]2O[C@H](C)[C@@H](O)[C@H](N)[C@@H]2O)C[C@@H]2O[C@](O)(C[C@@H](O)C[C@@H](O)[C@H](O)CC[C@@H](O)C[C@@H](O)CC(=O)O[C@H]1C)C[C@H](O)[C@H]2C(=O)O [AMPHOTERICIN B] | 34 mm | 13 mm | 0.029 µg/mL (≈ 0.0314 µM) | 1.3 µg/mL (≈ 1.41 µM) | inhibition zone (IZ) (Nakaseomyces glabratus [7]): 16 mm; inhibition zone (IZ) (Nakaseomyces glabratus [8]): 30 mm; inhibition zone (IZ) (Nakaseomyces glabratus [9]): 16 mm
CC[C@H](C)C[C@H](C)CCCCCCCCC(=O)N[C@H]1C[C@@H](O)[C@@H](NCCN)NC(=O)[C@@H]2[C@@H](O)CCN2C(=O)[C@H]([C@H](O)CCN)NC(=O)[C@H]([C@H](O)[C@@H](O)c2ccc(O)cc2)NC(=O)[C@@H]2C[C@@H](O)CN2C(=O)[C@H]([C@@H](C)O)NC1=O [CASPOFUNGIN] | – | – | 0.023 µg/mL (≈ 0.021 µM) | 0.024 µg/mL (≈ 0.022 µM) | –
Clc1ccccc1C(c1ccccc1)(c1ccccc1)n1ccnc1 [CLOTRIMAZOLE] | 26 mm | 40 mm | – | – | –
OC(Cn1cncn1)(Cn1cncn1)c1ccc(F)cc1F [FLUCONAZOLE] | – | – | 3.7 µg/mL (≈ 12.1 µM) | 1 µg/mL (≈ 3.27 µM) | zone of inhibition at 15 µg/disc (Nakaseomyces glabratus [10]): 20 mm; zone of inhibition at 15 µg/disc (Nakaseomyces glabratus [11]): 50 mm
CCC(C)n1ncn(-c2ccc(N3CCN(c4ccc(OCC5COC(Cn6cncn6)(c6ccc(Cl)cc6Cl)O5)cc4)CC3)cc2)c1=O (stereo not drawn) [ITRACONAZOLE] | – | – | 18.7 µg/mL (≈ 26.5 µM) | 1.8 µg/mL (≈ 2.55 µM) | zone of inhibition at 8 µg/disc (Nakaseomyces glabratus [12]): 16 mm; zone of inhibition at 8 µg/disc (Nakaseomyces glabratus [13]): 30 mm
CC(=O)N1CCN(c2ccc(OCC3COC(Cn4ccnc4)(c4ccc(Cl)cc4Cl)O3)cc2)CC1 (stereo not drawn) [KETOCONAZOLE] | – | – | 0.136 µg/mL (≈ 0.256 µM) | 0.034 µg/mL (≈ 0.064 µM) | zone of inhibition at 15 µg/disc (Nakaseomyces glabratus [10]): 24 mm; zone of inhibition at 15 µg/disc (Nakaseomyces glabratus [11]): 50 mm
Clc1ccc(COC(Cn2ccnc2)c2ccc(Cl)cc2Cl)c(Cl)c1 (stereo not drawn) [MICONAZOLE] | 18 mm | 30 mm | – | – | –
C[C@@H](c1ncncc1F)[C@](O)(Cn1cncn1)c1ccc(F)cc1F [VORICONAZOLE] | – | – | 0.125 µg/mL (≈ 0.358 µM) | 0.047 µg/mL (≈ 0.135 µM) | zone of inhibition at 1 µg/disc (Nakaseomyces glabratus [14]; Nakaseomyces glabratus, 21229, read-out: IZ): 43 mm; zone of inhibition at 1 µg/disc (Nakaseomyces glabratus [14]; read-out: IZ): 43 mm
NYSTATIN | – | – | – | – | inhibition zone (IZ) (Nakaseomyces glabratus [15]): 34 mm; inhibition zone (IZ) (Nakaseomyces glabratus [16]): 16 mm
